≈ marks a conversion by molar mass, not a printed value.
Legend:
Blumeria hordei = assay: Fungicidal activity against Blumeria graminis f. sp. hordei infested first-leaf stage of barley seedlings assessed as growth inhibition applied as spray after 10 days under green house conditions; assay type: functional; details: 240 h
Pyricularia grisea = assay: Fungicidal activity against Magnaporthe oryzae assessed as mycelial growth inhibition after 7 days; assay type: functional, organism-based, Pyricularia oryzae
Procedure, shortened: (§1)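 Mycelial agar discs (4 mm) placed on potato dextrose agar plates containing test compound and incubated at 25 °C. Pyricularia oryzae was incubated for 7 d and Rhizoctonia solani for 3 d.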

Rhizoctonia solani = assay: Fungicidal activity against Rhizoctonia solani assessed as mycelial growth inhibition after 3 days; assay type: functional, organism-based; procedure, shortened: as §1

C[Si](C)(C)CCC(O)(Cn1cncn1)c1ccc(F)cc1 (configuration not stated)
MIC (Blumeria hordei): 3 µg/mL (≈ 9.76 µM) | IC50 (Pyricularia grisea): 10 ppm | IC50 (Rhizoctonia solani): > 1 ppm

C[Si](C)(C)CCC(O)(Cn1cncn1)c1ccc(Cl)cc1 (configuration not stated)
MIC (Blumeria hordei): 3 µg/mL (≈ 9.26 µM) | IC50 (Pyricularia grisea): > 10 ppm | IC50 (Rhizoctonia solani): > 1 ppm

C[Si](C)(C)CCC(O)(Cn1cncn1)c1ccc(Br)cc1 (configuration not stated)
MIC (Blumeria hordei): 3 µg/mL (≈ 8.14 µM) | IC50 (Pyricularia grisea): > 10 ppm | IC50 (Rhizoctonia solani): > 1 ppm

C[Si](C)(C)CCC(O)(Cn1cncn1)c1ccccc1 (configuration not stated)
MIC (Blumeria hordei): 3 µg/mL (≈ 10.4 µM) | IC50 (Pyricularia grisea): > 10 ppm | IC50 (Rhizoctonia solani): > 1 ppm

Cc1ccc(C(O)(CC[Si](C)(C)C)Cn2cncn2)cc1 (configuration not stated)
MIC (Blumeria hordei): > 3 µg/mL | IC50 (Pyricularia grisea): > 10 ppm | IC50 (Rhizoctonia solani): > 1 ppm

COc1ccc(C(O)(CC[Si](C)(C)C)Cn2cncn2)cc1 (configuration not stated)
MIC (Blumeria hordei): > 3 µg/mL | IC50 (Pyricularia grisea): > 10 ppm | IC50 (Rhizoctonia solani): > 1 ppm

C[Si](C)(C)CCC(O)(Cn1cncn1)c1ccc(F)cc1F (configuration not stated)
MIC (Blumeria hordei): 0.3 µg/mL (≈ 0.922 µM) | IC50 (Pyricularia grisea): 3.1 ppm | IC50 (Rhizoctonia solani): 0.12 ppm

C[Si](C)(C)CCC(O)(Cn1cncn1)c1ccc(Cl)cc1Cl (configuration not stated)
MIC (Blumeria hordei): 0.3 µg/mL (≈ 0.837 µM) | IC50 (Pyricularia grisea): 2.57 ppm | IC50 (Rhizoctonia solani): 0.05 ppm

C[Si](C)(C)CCCC(O)(Cn1cncn1)c1ccc(F)cc1 (configuration not stated)
MIC (Blumeria hordei): 3 µg/mL (≈ 9.33 µM) | IC50 (Pyricularia grisea): > 3 ppm | IC50 (Rhizoctonia solani): 0.42 ppm

C[Si](C)(C)CCCC(O)(Cn1cncn1)c1ccc(Cl)cc1 (configuration not stated)
MIC (Blumeria hordei): 1 µg/mL (≈ 2.96 µM) | IC50 (Pyricularia grisea): > 3 ppm | IC50 (Rhizoctonia solani): 0.61 ppm

C[Si](C)(C)CCCC(O)(Cn1cncn1)c1ccccc1 (configuration not stated)
MIC (Blumeria hordei): 3 µg/mL (≈ 9.89 µM) | IC50 (Pyricularia grisea): > 10 ppm | IC50 (Rhizoctonia solani): > 1 ppm

C[Si](C)(C)CCCC(O)(Cn1cncn1)c1ccc(F)cc1F (configuration not stated)
MIC (Blumeria hordei): 1 µg/mL (≈ 2.95 µM) | IC50 (Pyricularia grisea): 0.89 ppm | IC50 (Rhizoctonia solani): 0.01 ppm

C[Si](C)(C)CCCC(O)(Cn1cncn1)c1ccc(Cl)c(Cl)c1 (configuration not stated)
MIC (Blumeria hordei): > 3 µg/mL | IC50 (Pyricularia grisea): > 10 ppm | IC50 (Rhizoctonia solani): 1.94 ppm

C[Si](C)(C)CC(O)(Cn1cncn1)c1ccc(F)cc1 (configuration not stated) [SIMECONAZOLE]
MIC (Blumeria hordei): 0.3 µg/mL (≈ 1.02 µM) | IC50 (Pyricularia grisea): 1.09 ppm | IC50 (Rhizoctonia solani): 0.04 ppm
